APJ agonist: agonists of human APJ apelin receptor; P35414; CHO-K1 APJ PathHunter beta-arrestin, luminescence; 0% DMSO wells, 100% apelin; activation, % at 20 µM; 330,000 tested, 0.11% active;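 active means activation more than six SD over the plate average, tested at 20 µM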;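 further: 0% = DMSO alone and 100% = apelin-13 at 10 nM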
Target sequence (P35414 whole entry, looked up): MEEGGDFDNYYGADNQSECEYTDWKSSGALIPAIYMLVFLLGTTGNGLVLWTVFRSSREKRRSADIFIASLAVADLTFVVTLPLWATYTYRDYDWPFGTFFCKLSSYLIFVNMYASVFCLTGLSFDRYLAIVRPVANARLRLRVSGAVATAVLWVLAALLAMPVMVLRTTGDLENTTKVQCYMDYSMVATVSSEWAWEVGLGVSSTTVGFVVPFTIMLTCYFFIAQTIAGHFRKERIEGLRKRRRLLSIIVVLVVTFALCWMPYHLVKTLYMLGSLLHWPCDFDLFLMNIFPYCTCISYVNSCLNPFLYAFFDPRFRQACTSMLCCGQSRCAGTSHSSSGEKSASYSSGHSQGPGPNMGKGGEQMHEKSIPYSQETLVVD
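Test system – PathHunter CHO-K1 APJ (AGTRL-1) beta-arrestin reporter cells · Input – 1000 cells/well · Compound – single test compound dose, 20 µM final, 1% DMSO · Times – compound stimulation 90 min at 25 °C, detection 60 min · Technique – beta-gal luminescence · Read-out basis – APJ–arrestin association signal · Control set – negative DMSO alone, positive Apelin-13 at 10 nM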
DAGLB inhibitor: blocks human DAGLB lipase activity | Q8NCG7 | HEK293T DAGLB membrane lysate, EnzChek fluorogenic substrate | inhibition, % at 5.17 µM | 340,000 tested, 0.059% active | AID 504411; in the data active means inhibition above about 34%;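 further: 0% = enzyme with vehicle and 100% = wells lacking enzyme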
CCR6 antagonist: CCR6 (human) receptor antagonism; P51684; CHO-K1 CCR6 PathHunter beta-arrestin, luminescence, CCL20-stimulated; inhibition, % at 20 µM; 340,000 tested, 0.49% active; AID 493098;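 active means compounds whose inhibition of the agonist-driven luminescence signal at 20 µM reaches about 50%, limit read from the data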;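 further: cells stimulated with CCL20 at 14 nM final; plate controls were DMSO with CCL20 for no effect and DMSO without agonist for full effect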
hiPSC survival: hiPSC single-cell survival enhancement; AID 602274; ATPlite luminescence; 100% = ROCK inhibitor wells, 0% = DMSO; 360,000 tested, 0.044% active; survival enhancement, % at 20 µM; in the data active means survival enhancement above about 18%;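 further: cells exposed to compounds for 16 hours before the ATP read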
APJ antag: blocks the human apelin receptor APJ. 330,000 tested, 0.32% active. AID 2521. inhibition, % at 20 µM. CHO-K1 APJ beta-arrestin complementation, luminescence. P35414;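 active means inhibition above about 40% at 20 µM, limit read from the data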;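 further: cells challenged with 10 nM apelin-13 agonist together with compound; plate controls were apelin-13 plus DMSO wells for no effect and DMSO wells lacking apelin-13 for full effect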
CXCR6 inh: CXCR6 (human) receptor inhibition. inhibition, % at 20 µM. CHO-K1 PathHunter CXCR6 beta-arrestin, luminescence. O00574. AID 602244. 360,000 tested, 0.36% active; in the data active means inhibition above about 34%, passing the limit was not always enough;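 further: antagonist mode with CXCL16 agonist at 10 nM final; 0% = 10 nM CXCL16 with DMSO and 100% = unstimulated wells without agonist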
* hit, by the source's call; nt = no result shown. Compounds with a hit are over-represented: about 0.86% of the library has one in this group of screens.

SMILES	APJ agonist	DAGLB inhibitor	CCR6 antagonist	hiPSC survival	APJ antag	CXCR6 inh
Oc1c(Cl)cc(CN2CCCCC2)c2cccnc12	-8.3	0.5	nt	4.6	24.6	49.3*
O=C1NC(=S)S/C1=C\C=C\c1ccc([N+](=O)[O-])o1	nt	14.2	60.9*	-0.7	nt	33.1
COc1ccccc1N=Nc1ccc(O)c2ncccc12	-1.7	15.3	53.7*	-0.3	4.3	32.9
COc1ccc(CNC(=O)c2ccc[nH]2)cc1Cl	-0.5	1.7	19.2	0.6	-3.7	-1.0
COc1cc(/C=C2/CC/C(=C/c3ccc(O)c(OC)c3)C2=O)ccc1O	-5.8	-1.0	61.5*	0.4	1.9	55.4*
COc1ccccc1C(=O)NNC(=S)NC(=O)c1cc(OC)c(OC)c(OC)c1	-5.0	0.4	58.4*	0.2	25.6	32.1
COc1ccc(C(=O)N/N=C/c2cccnc2)cc1	-4.5	-3.4	2.8	-0.5	-7.0	-0.4
O=C(NN1C(=O)/C(=C/c2cccs2)SC1=S)c1cccnc1	1.0	nt	16.8	0.2	6.8	5.3
O=C(N/N=C/c1cc([N+](=O)[O-])ccc1O)C12CC3CC(CC(C3)C1)C2	-9.6	-7.4	71.2*	-0.4	30.7	39.5
CCOc1ccc2nc(NC(=O)Nc3ccccc3)sc2c1	6.1	-0.5	1.4	-1.7	-3.0	-3.3
O=C(O)c1ccc(Cl)c(NCc2cccs2)c1	-1.6	1.3	6.8	0.7	12.7	-1.4
c1ccc(CN2CCN(c3nc(NCc4ccco4)c4ccccc4n3)CC2)cc1	1.4	-0.7	17.6	29.8*	-4.3	12.5
CN(C)CCCN(C(=O)c1ccc(S(=O)(=O)N2CCc3ccccc32)cc1)c1nc2ccc(F)cc2s1	2.0	-1.2	18.7	0.0	-3.5	0.4
CC(=O)Oc1oc(-c2ccccc2)nc1/C=N/c1ccccn1	-3.1	0.6	51.5*	-0.8	25.5	20.6
O=[N+]([O-])/C=C/c1c(OCc2ccccc2)ccc2ccccc12	1.6	-4.6	nt	-6.0	5.1	35.9*
COc1cc(OC)cc(C(=O)Nc2nc(-c3ccccc3)c(-c3ccccc3)o2)c1	-3.5	-4.1	61.9*	-0.3	10.3	17.5
O=S(=O)(c1cccc2ccccc12)N1CCSC1	-3.9	-3.6	-27.6	-2.4	-8.0	-3.9
COc1cc(C=C2C(=O)c3ccccc3C2=O)ccc1O	-7.6	3.1	25.8	0.2	61.3*	17.1
CCCCn1c(N)c(C(=S)NC(=O)CC(C)C)c(=O)n(C)c1=O	nt	-0.3	nt	1.0	nt	47.7*
CC[C@@H]1[C@H]2CCCC(=O)N3CC[C@@H](C[C@@H]1OC(=O)Nc1ccccc1)[C@@H]23	8.1	2.5	-8.9	-2.8	-3.1	-4.6
O=C1C=CC(=O)c2c(O)c(N3CCN(CCOCCO)CC3)c(Br)c(O)c21	nt	3.7	112.2*	6.2	nt	75.6*
CC(C)Oc1ccc(C(=O)Nc2c3c(nn2-c2ccccc2)CS(=O)(=O)C3)cc1	-6.4	0.1	11.0	1.5	-5.4	4.1
O=C(Nc1ccccc1)c1cn(CCBr)cn1	0.1	0.5	-0.8	0.5	-0.6	-1.6
COc1ccc(-n2nc3c(N4CCC(C(=O)NCc5ccccc5C)CC4)nnc(C)c3c2C)cc1	-1.5	4.8	51.5*	-0.7	13.1	12.2
CCOC(=O)c1ccc(NC(=O)c2nc(SC)ncc2Cl)cc1	-4.7	-5.7	20.6	0.3	13.5	4.5
SMILES	APJ agonist	DAGLB inhibitor	CCR6 antagonist	hiPSC survival	APJ antag	CXCR6 inh
CCOc1cc(CNC(C)(C)CO)cc(Br)c1OCc1ccc(Cl)cc1Cl	-6.8	-0.5	50.1*	-1.4	-20.3	-6.5
CC(=NNC(=O)c1ccncc1)c1cccc(Br)c1	nt	2.7	1.5	3.0	nt	-0.1
CCOC(=O)C1(C)CCN1C(=O)/C=C/c1ccccc1 (stereo not drawn)	nt	nt	nt	-0.9	nt	-11.8
Cc1ccc(C(=O)OCc2cc(=O)n3c(C)csc3n2)s1	-6.2	-10.4	0.6	-0.3	16.5	-0.9
C/C=C(/CCC1NCCc2c1[nH]c1ccccc21)[Si](C)(C)C (stereo not drawn)	nt	-4.0	51.3*	-1.5	nt	19.1
Cc1ccc(C(=O)COC(=O)CCC(=O)Nc2cc(Cl)ccc2Cl)cc1[N+](=O)[O-]	-13.9	-2.8	62.3*	1.9	33.3	20.3
CC1(O)CC(c2ccc(Cl)cc2)=NN1C(=O)c1ccc(Cl)cc1 (stereo not drawn)	-3.8	-2.4	56.9*	0.0	4.5	27.9
Cc1cc(-c2ccc(N=Nc3c(S(=O)(=O)O)cc4cc(S(=O)(=O)O)cc(N)c4c3O)c(C)c2)ccc1N=Nc1c(S(=O)(=O)O)cc2cc(S(=O)(=O)O)cc(N)c2c1O	-16.5	nt	nt	nt	78.0*	nt
COc1ccccc1NC(=O)Nc1ccnn1C1CCN(C(=O)C2CCOC2)CC1 (stereo not drawn)	nt	-0.6	nt	3.6	nt	-0.8
N#CCC(=N)N1CCN(c2ccc(Cl)cc2)CC1	-2.0	0.3	14.2	-1.0	-11.1	-6.3
Cc1cc(C)c(C#N)c(Oc2ccccc2Br)n1	-1.0	-2.4	3.3	0.7	15.4	1.7
CC(C)(C)C1CCC(=NNC(=S)NCc2ccccc2)CC1 (stereo not drawn)	-0.3	-2.3	51.5*	-0.3	2.4	11.0
Cc1nc2ccc(NC(=O)c3cc([N+](=O)[O-])cc([N+](=O)[O-])c3Cl)cc2s1	nt	4.8	96.9*	-2.2	nt	9.5
N#C/C(=N\Nc1ccccc1)C(N)=S	-5.7	-0.7	14.8	0.4	22.1	12.1
Cc1c(Cl)cccc1NC(=S)NCc1ccc(F)cc1	2.0	-2.5	3.9	-0.5	-2.5	-9.3
CC1=NN(c2nc(N)nc(/C(C#N)=C/c3ccc([N+](=O)[O-])o3)n2)C(C)(C)C1	nt	-1.2	53.0*	11.3	nt	26.6
CC1CC(C)CN(C(=O)COC(=O)CCCN2C(=O)c3cccc4cccc(c34)C2=O)C1 (stereo not drawn)	-2.4	-0.8	-5.7	-0.4	4.5	0.3
CC(=NNC(=S)N1CCCCCC1)c1cccc2cccnc12	nt	3.5	90.6*	0.1	nt	35.5
COc1ccc(C(=O)/C=C/C(=O)N(CC(=O)NC2CCCCC2)Cc2cccs2)c(O)c1	-3.2	1.6	92.3*	0.6	36.7	72.3*
Cc1ccc(Nc2ccc([N+](=O)[O-])ccc2=O)cc1	9.5	10.2	6.0	-0.3	-8.7	-0.5
